The text below walks through data of ChEMBL document CHEMBL2417427, “High analgesic and anti-inflammatory in vivo activities of six new hybrids NSAIAs tetrahydropyran derivatives” (Bioorg Med Chem, 2013).

Activity calls are given as the source filed them. The calls are words filed in the database; no cut-off is given here.

One may read the LD50 as the dose expected to kill half of the subjects tested. What is called ED50 is the midpoint of the dose-response relation.

Data set [1] deals with Mus musculus. The data set is described as follows: Toxicity in Albino-Swiss mouse assessed as forced motor activity at 10 mg/kg, po measured after 60 mins by rota-rod test. The format is organism-based. Also noted: dose 10 mg/kg, route oral. To be noted: in vivo, 1 h. Put shortly:
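Mice, 6 per group, trained twice the day before to stay 5 min on a rotating roller at 10 rev/min. Next day given 10 mg/kg p.o. (suspension in 5% ethyl acetate, 5 mL/kg) or vehicle, then placed on the roller 60 min later for 5 min. Read-out was number of falls; mean ± SD, ANOVA with Bonferroni.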

Data set [2] can be described thus: Acute toxicity in po dosed Albino-Swiss mouse assessed as hyperventilation administered as single dose measured after 5 hrs until day 14. It is filed as organism-based. To be noted: in vivo. Put shortly: (§1)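 Oral single dose given as a suspension in 5% ethyl acetate (5 mL/kg), in increasing doses up to 2000 mg/kg, following WHO and OECD guidelines. Animals were observed from 5 h after dosing, then daily until day 14, for disorientation, hyperactivity, piloerection and hyperventilation. LD50 was fitted by nonlinear regression of percent deaths versus dose. n = 6 per group.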

Data set [3] is described as follows: Acute toxicity in po dosed Albino-Swiss mouse assessed as hyperactivity administered as single dose measured after 5 hrs until day 14. It is filed as organism-based. To be noted: in vivo. Put shortly:
as §1

Data set [4] concerns Mus musculus. The data set is described as follows: Antinociceptive activity in Albino-Swiss mouse assessed as increase in thermal-stimulus induced tail flick latency at 10 mg/kg, po measured over 20 to 120 mins. It is filed as functional, organism-based. Also noted: dose 10 mg/kg. Put shortly:
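Mice, 6 per group, dosed orally at 10 mg/kg as a suspension in 5% ethyl acetate vehicle (5 mL/kg). Light intensity set so baseline latency fell at 4–6 s; animals outside this range were excluded. Two pre-dose latencies averaged as baseline, then six readings at 20-min intervals. Reported as percentage increase over baseline per time point, or as AUC (trapezoid rule) over 20–120 min.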
For orientation: Thermal pain tests record how soon the animal reacts.

Data set [5] relates to Mus musculus. The data set is described as follows: Toxicity in Albino-Swiss mouse assessed as spontaneous locomotor activity at 10 mg/kg, po measured after 60 mins by open-field test. To be noted: in vivo, 1 h. Also on record: dose 10 mg/kg, route oral. It is filed as organism-based. The method in brief: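 Oral dosing at 10 mg/kg (5% ethyl acetate suspension, 5 mL/kg) or vehicle, 6 mice per group. At 60 min each mouse was placed alone in a chamber with the floor divided into 50 squares of 5 × 5 cm. Squares walked during 5 min were counted; mean ± SD, ANOVA with Bonferroni.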

For data set [6], the system named is Mus musculus. The data set is described as follows: Antinociceptive activity in po dosed Albino-Swiss mouse assessed as acetic acid-induced abdominal writhing compound administered 30 mins prior challenge measured over 30 mins post acetic acid challenge. The format is functional. To be noted: Abdomen. Put shortly:
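Mice were dosed orally at 1, 5 and 10 mg/kg as a suspension in 5% ethyl acetate vehicle (5 mL/kg). Acetic acid 1.2% (v/v) was then given ip, and writhes (abdominal contraction, body stretching, hind-limb extension) were counted for 30 min from injection. n = 6 per group. ED50 (µmol/kg) was obtained by sigmoidal dose-response nonlinear regression.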
In general terms: Writhing tests count abdominal constrictions after an irritant is injected.

Data set [7] is described as follows: Acute toxicity in po dosed Albino-Swiss mouse assessed as piloerection administered as single dose measured after 5 hrs until day 14. It is filed as organism-based. The following applies: in vivo. Put shortly: as §1
The nature of data set [8]: Acute toxicity in po dosed Albino-Swiss mouse assessed as disorientation administered as single dose measured after 5 hrs until day 14. The format is organism-based. To be noted: in vivo. Put shortly:
as §1

In data set [9] the test system is Mus musculus. The data set is described as follows: Ratio of diclofenac ED50 to compound ED50 for antinociceptive activity in po dosed Albino-Swiss mouse assessed as acetic acid-induced abdominal writhing compound administered 30 mins prior challenge measured over 30 mins post acetic acid challenge. The format is functional, Abdomen.

In the case of `CC(C(=O)OC[C@@H]1C[C@H](Cl)C[C@H](c2cccc3ccccc23)O1)c1cccc(C(=O)c2ccccc2)c1` (mixture of isomers), the Activity entry in data set [1] and in [5] was “Non-toxic” throughout. The LD50 at 5 h in data set [2], in data set [3], in data set [7] and in data set [8] was greater than 2000 mg/kg in each case. In addition, the outcome in [4] was Active. Further, the ED50 in [6] was determined as 14 µmol/kg.

As to `COc1ccc2cc(C(C)C(=O)OC[C@@H]3C[C@H](Cl)C[C@H](c4cccc5ccccc45)O3)ccc2c1` (mixture of isomers), the Activity result in data set [1] and in data set [5] was “Non-toxic” throughout. Further, the LD50 at 5 h in data set [2], in data set [3], in data set [7] and in [8] was greater than 2000 mg/kg throughout. The outcome in data set [4] was Active. Also, in data set [6], the 50% effective dose (ED50) was 4.6 µmol/kg.

For the compound `CC(C)Cc1ccc(C(C)C(=O)OC[C@@H]2C[C@H](Cl)C[C@H](c3cccc4ccccc34)O2)cc1` (mixture of isomers), the Activity entry in data set [1] and in data set [5] was “Non-toxic” each time. Further, the LD50 at 5 h in [2], in data set [3], in data set [7] and in [8] was greater than 2000 mg/kg each time. The result in [4] was Active. The ED50 in data set [6] turned out to be 10.3 µmol/kg.

`O=C(Cc1ccccc1Nc1c(Cl)cccc1Cl)OC[C@@H]1C[C@H](Cl)C[C@H](c2cccc3ccccc23)O1` (racemic): the Activity entry in data set [1] and in [5] was “Non-toxic” throughout. The LD50 at 5 h in data set [2], in data set [3], in data set [7] and in data set [8] was greater than 2000 mg/kg each time. In addition, in [4], the result was Active. Moreover, the median effective dose (ED50) in data set [6] was 3.17 µmol/kg. Also, the “Ratio ED50” value in data set [9] is on record as greater than 10.

For `OC[C@@H]1C[C@H](Cl)C[C@H](c2cccc3ccccc23)O1` (racemic), the median effective dose (ED50) in [6] was 28 µmol/kg.

With `CC(=O)Oc1ccccc1C(=O)OC[C@@H]1C[C@H](Cl)C[C@H](c2cccc3ccccc23)O1` (racemic), the Activity result in [1] and in [5] was “Non-toxic” in each case. In addition, the LD50 at 5 h in data set [2], in [3], in data set [7] and in data set [8] was greater than 2000 mg/kg in each case. Besides, the result in data set [4] was Active. The ED50 in [6] came out at 20.4 µmol/kg.

In the case of `COc1ccc2c(c1)c(CC(=O)OC[C@@H]1C[C@H](Cl)C[C@H](c3cccc4ccccc34)O1)c(C)n2C(=O)c1ccc(Cl)cc1` (racemic), the Activity result in [1] and in [5] was “Non-toxic” throughout. For the same compound, the LD50 at 5 h in data set [2], in data set [3], in [7] and in data set [8] was greater than 2000 mg/kg in each case. In addition, the result in data set [4] was Active. Besides, the ED50 in data set [6] turned out to be 13.8 µmol/kg.

With `CC(=O)Oc1ccccc1C(=O)O` [ASPIRIN], in [6], the 50% effective dose (ED50) is 44.2 µmol/kg.

For `O=C(O)Cc1ccccc1Nc1c(Cl)cccc1Cl` [DICLOFENAC POTASSIUM], the ED50 in data set [6] stood at 32.5 µmol/kg.

Consider `CC(C)Cc1ccc(C(C)C(=O)O)cc1` (stereo unspecified) [IBUPROFEN], for which the ED50 in [6] is 60.3 µmol/kg.

For the compound `COc1ccc2c(c1)c(CC(=O)O)c(C)n2C(=O)c1ccc(Cl)cc1` [INDOMETHACIN], in [6], the ED50 was 72.6 µmol/kg.

In the case of `CC(C(=O)O)c1cccc(C(=O)c2ccccc2)c1` (stereo unspecified) [KETOPROFEN], in data set [6], the ED50 came out at 46.6 µmol/kg.

On to `COc1ccc2cc([C@H](C)C(=O)O)ccc2c1` [NAPROXEN], for which the ED50 in [6] worked out at 21.8 µmol/kg.
